Reference: ChEMBL document CHEMBL4387702, “Design and synthesis novel di-carbonyl analogs of curcumin (DACs) act as potent anti-inflammatory agents against LPS-induced acute lung injury (ALI)” (Eur J Med Chem, 2019)
Active and inactive are the calls of the source. No cut-off for these calls is given here.

Experiments:
RAW264.7 [1] = assay: Inhibition of MAPK/NFkappaB in ICR mouse RAW264.7 cells assessed as reduction in LPS-induced TNF-alpha production at 10 uM pretreated for 0.5 hrs followed by LPS challenge and measured after 24 hrs by ELISA relative to piperlongumine; assay type: cell-based
RAW264.7 [2] = assay: Inhibition of MAPK/NFkappaB in ICR mouse RAW264.7 cells assessed as reduction in LPS-induced IL6 production at 10 uM pretreated for 0.5 hrs followed by LPS challenge and measured after 24 hrs by ELISA relative to piperlongumine; assay type: cell-based
RAW264.7 [3] = assay: Cytotoxicity against ICR mouse RAW264.7 cells assessed as effect on cell proliferation at 10 uM after 24 hrs by MTT assay; assay type: cell-based; details: raw264.7, 24 h
RAW264.7 [4] = assay: Inhibition of MAPK/NFkappaB in ICR mouse RAW264.7 cells assessed as reduction in LPS-induced TNF-alpha production at 10 uM pretreated for 0.5 hrs followed by LPS challenge and measured after 24 hrs by ELISA relative to curcumin; assay type: cell-based
[5] = test system: peritoneal macrophages (Mus musculus); assay: Inhibition of MAPK/NFkappaB in ICR mouse peritoneal macrophages assessed as reduction in LPS-induced IL6 production at 10 uM pretreated for 0.5 hrs followed by LPS challenge and measured after 24 hrs by ELISA relative to curcumin
RAW264.7 [6] = assay: Inhibition of MAPK/NFkappaB in ICR mouse RAW264.7 cells assessed as reduction in LPS-induced IL6 production at 10 uM pretreated for 0.5 hrs followed by LPS challenge and measured after 24 hrs by ELISA relative to control; assay type: cell-based
RAW264.7 [7] = assay: Inhibition of MAPK/NFkappaB in ICR mouse RAW264.7 cells assessed as reduction in LPS-induced TNFalpha production at 10 uM pretreated for 0.5 hrs followed by LPS challenge and measured after 24 hrs by ELISA relative to control; assay type: cell-based
RAW264.7 [8] = assay: Inhibition of MAPK/NFkappaB in ICR mouse RAW264.7 cells assessed as reduction in LPS-induced IL6 production pretreated for 0.5 hrs followed by LPS challenge and measured after 24 hrs by ELISA; assay type: cell-based
RAW264.7 [9] = assay: Inhibition of MAPK/NFkappaB in ICR mouse RAW264.7 cells assessed as reduction in LPS-induced TNFalpha production pretreated for 0.5 hrs followed by LPS challenge and measured after 24 hrs by ELISA; assay type: cell-based
[10] = target: MAP kinase p38 (Mus musculus) (UniProt P47811+O08911+Q9WUI1+Q9Z1B7); assay: Inhibition of LPS-induced p38 MAPK phosphorylation in ICR mouse RAW264.7 cells at 10 uM preincubated for 0.5 hrs followed by LPS challenge and measured after 30 mins by immunoblotting analysis; assay type: cell-based
Procedure, shortened: (§1)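 RAW 264.7 cells were pretreated with compound for 0.5 h and then stimulated with LPS for 30 min. Lysates were resolved on 10% or 12% SDS-PAGE and transferred to nitrocellulose. Membranes were blocked in TBS (pH 7.6) with 0.05% Tween 20 and 5% milk. Blots were probed for p-p38, p38, p-ERK, ERK, IκBα and GAPDH, detected with HRP secondaries and ECL.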

RAW264.7 [11] = assay: Inhibition of LPS-induced ERK phosphorylation in ICR mouse RAW264.7 cells at 10 uM preincubated for 0.5 hrs followed by LPS challenge and measured after 30 mins by immunoblotting analysis; assay type: cell-based; procedure, shortened: as §1
[12] = target: Transcription factor p65 (Mus musculus) (UniProt Q04207); assay: Inhibition of LPS-induced NFkappaB p65 nuclear translocation in ICR mouse RAW264.7 cells preincubated for 0.5 hrs followed by LPS challenge and measured after 40 mins by DAPI staining-based immunofluorescence microscopic analysis; assay type: cell-based
Procedure, shortened: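 RAW 264.7 cells were pretreated with compound for 0.5 h, then given LPS for 40 min (methods) or 45 min (legend). Cells were fixed with 4% paraformaldehyde and permeabilized in methanol. Anti-p65 (1:200) was applied overnight at 4 °C, then PE-conjugated secondary (1:200) for 2 h. Nuclei were stained with DAPI and cells viewed by fluorescence microscopy.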

[13] = Stability in pH 7.4 phosphate buffer assessed as compound decomposition measured up to 25 mins by UV-Vis spectroscopy; assay type: physicochemical; details: pH 7.4, 25 min
Procedure, shortened: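 Compound stability was followed by recording UV-visible absorption spectra in phosphate buffer at pH 7.4.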

RAW264.7 [14] = assay: Inhibition of NFkappaB/MAPK signaling in LPS-induced mouse RAW264.7 cells assessed as down regulation of IkappaB expression at 10 uM preincubated for 0.5 hrs followed by LPS-challenge and measured after 30 mins by immunoblotting analysis; assay type: cell-based; procedure, shortened: as §1

Chain of Transcription factor p65 (Mus musculus) (Q04207 whole entry): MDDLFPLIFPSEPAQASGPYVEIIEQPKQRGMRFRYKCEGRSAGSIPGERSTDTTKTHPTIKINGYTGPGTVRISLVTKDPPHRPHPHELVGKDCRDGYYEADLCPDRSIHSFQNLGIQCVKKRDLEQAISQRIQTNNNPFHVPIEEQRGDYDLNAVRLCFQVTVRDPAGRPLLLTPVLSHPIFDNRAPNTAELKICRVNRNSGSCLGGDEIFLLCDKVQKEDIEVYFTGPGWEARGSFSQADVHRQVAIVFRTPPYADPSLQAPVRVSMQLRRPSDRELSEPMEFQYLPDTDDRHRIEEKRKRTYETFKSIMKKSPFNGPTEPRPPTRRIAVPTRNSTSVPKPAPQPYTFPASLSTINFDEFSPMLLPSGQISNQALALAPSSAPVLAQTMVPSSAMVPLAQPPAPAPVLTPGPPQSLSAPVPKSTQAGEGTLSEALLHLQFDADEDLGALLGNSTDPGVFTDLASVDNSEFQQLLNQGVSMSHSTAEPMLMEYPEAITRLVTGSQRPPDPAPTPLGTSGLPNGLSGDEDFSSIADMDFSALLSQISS

SMILES	Activity (RAW264.7 [3])	inhibition (RAW264.7 [6])	inhibition (RAW264.7 [7])	further results
COc1cc(/C=C2\CCCN(C(=O)/C=C/c3cccc(Br)c3)C2=O)cc(OC)c1OC	Non-Toxic	–	–	inhibition (RAW264.7 [1]): < 85.3%; inhibition (RAW264.7 [2]): < 85.3%; inhibition (RAW264.7 [4]): < 85.3%; inhibition [5]: < 85.3%
COc1cc(/C=C2\CCCN(C(=O)/C=C/c3ccc(OC(C)=O)cc3)C2=O)cc(OC)c1OC	Non-Toxic	39.6 to 99.5%	39.6 to 99.5%	–
COc1ccccc1/C=C/C(=O)N1CCC/C(=C\c2cc(OC)c(OC)c(OC)c2)C1=O	Non-Toxic	39.6 to 99.5%	39.6 to 99.5%	–
COc1ccc(F)c(/C=C/C(=O)N2CCC/C(=C\c3cc(OC)c(OC)c(OC)c3)C2=O)c1	Non-Toxic	46.8 to 68.2%	38.5 to 53.4%	–
COc1cccc(/C=C/C(=O)N2CCC/C(=C\c3cc(OC)c(OC)c(OC)c3)C2=O)c1OC	Non-Toxic	inactive	inactive	–
COc1ccc(/C=C/C(=O)N2CCC/C(=C\c3cc(OC)c(OC)c(OC)c3)C2=O)c(OC)c1	Non-Toxic	39.6 to 99.5%	39.6 to 99.5%	–
COc1cc(/C=C2\CCCN(C(=O)/C=C/c3ccc(F)cc3Cl)C2=O)cc(OC)c1OC	Non-Toxic	46.8 to 68.2%	38.5 to 53.4%	–
COc1cc(/C=C2\CCCN(C(=O)/C=C/c3ccc(Br)cc3)C2=O)cc(OC)c1OC	Non-Toxic	–	–	inhibition (RAW264.7 [1]): < 85.3%; inhibition (RAW264.7 [2]): < 85.3%; inhibition (RAW264.7 [4]): < 85.3%; inhibition [5]: < 85.3%
COc1cc(/C=C2\CCCN(C(=O)/C=C/c3ccc(F)cc3)C2=O)cc(OC)c1OC	Non-Toxic	–	–	inhibition (RAW264.7 [1]): < 85.3%; inhibition (RAW264.7 [2]): < 85.3%; inhibition (RAW264.7 [4]): < 85.3%; inhibition [5]: < 85.3%
COc1cc(/C=C/C(=O)N2CCC/C(=C\c3cc(OC)c(OC)c(OC)c3)C2=O)cc(OC)c1OC	Non-Toxic	39.6 to 99.5%	39.6 to 99.5%	–
COc1cccc(/C=C/C(=O)N2CCC/C(=C\c3cc(OC)c(OC)c(OC)c3)C2=O)c1	Non-Toxic	39.6 to 99.5%	39.6 to 99.5%	–
COc1cc(/C=C2\CCCN(C(=O)/C=C/c3c(Cl)cccc3Cl)C2=O)cc(OC)c1OC	Non-Toxic	39.6 to 99.5%	39.6 to 99.5%	–
COc1cc(OC)c(OC)cc1/C=C/C(=O)N1CCC/C(=C\c2cc(OC)c(OC)c(OC)c2)C1=O	Non-Toxic	39.6 to 99.5%	39.6 to 99.5%	–
COc1cc(/C=C2\CCCN(C(=O)/C=C/c3ccc(F)c(F)c3)C2=O)cc(OC)c1OC	Non-Toxic	39.6 to 99.5%	39.6 to 99.5%	–
COc1cc(/C=C2\CCCN(C(=O)/C=C/c3ccccc3O)C2=O)cc(OC)c1OC	Non-Toxic	39.6 to 99.5%	39.6 to 99.5%	–
COc1cc(/C=C/C(=O)N2CCC=CC2=O)cc(OC)c1OC [PIPLARTINE]	Non-Toxic	Active	Active	–
COc1cc(/C=C2\CCCN(C(=O)/C=C/c3cccc(F)c3)C2=O)cc(OC)c1OC	Non-Toxic	–	–	inhibition (RAW264.7 [1]): < 85.3%; inhibition (RAW264.7 [2]): < 85.3%; inhibition (RAW264.7 [4]): < 85.3%; inhibition [5]: < 85.3%
COc1cc(/C=C2\CCCN(C(=O)/C=C/c3cc(F)ccc3F)C2=O)cc(OC)c1OC	Non-Toxic	46.8 to 68.2%	38.5 to 53.4%	–
COc1ccc(/C=C/C(=O)N2CCC/C(=C\c3cc(OC)c(OC)c(OC)c3)C2=O)cc1OC(C)=O	Non-Toxic	39.6 to 99.5%	39.6 to 99.5%	–
COc1cc(/C=C2\CCCN(C(=O)/C=C/c3cc(C)ccc3C)C2=O)cc(OC)c1OC	Non-Toxic	39.6 to 99.5%	39.6 to 99.5%	–
COc1cc(/C=C2\CCCN(C(=O)/C=C/c3c(F)cccc3Cl)C2=O)cc(OC)c1OC	Non-Toxic	46.8 to 68.2%	38.5 to 53.4%	–
COc1cc(/C=C2\CCCN(C(=O)/C=C/c3ccc(Cl)cc3Cl)C2=O)cc(OC)c1OC	Non-Toxic	46.8 to 68.2%	38.5 to 53.4%	–
COc1cc(/C=C2\CCCN(C(=O)/C=C/c3ccccc3F)C2=O)cc(OC)c1OC	Non-Toxic	–	–	inhibition (RAW264.7 [1]): < 85.3%; inhibition (RAW264.7 [2]): < 85.3%; inhibition (RAW264.7 [4]): < 85.3%; inhibition [5]: < 85.3%
COc1cc(/C=C2\CCCN(C(=O)/C=C/c3ccc([N+](=O)[O-])cc3)C2=O)cc(OC)c1OC	Non-Toxic	94.1%	38.6%	–
COc1ccc(/C=C/C(=O)N2CCC/C(=C\c3cc(OC)c(OC)c(OC)c3)C2=O)c(F)c1	Non-Toxic	39.6 to 99.5%	39.6 to 99.5%	–
COc1cc(/C=C2\CCCN(C(=O)/C=C/c3ccccc3Cl)C2=O)cc(OC)c1OC	Non-Toxic	–	–	inhibition (RAW264.7 [1]): < 85.3%; inhibition (RAW264.7 [2]): < 85.3%; inhibition (RAW264.7 [4]): < 85.3%; inhibition [5]: < 85.3%
COc1cc(/C=C2\CCCN(C(=O)/C=C/c3ccccc3OC(C)=O)C2=O)cc(OC)c1OC	Non-Toxic	39.6 to 99.5%	39.6 to 99.5%	–
COc1cc(/C=C/C(=O)CC(=O)/C=C/c2ccc(O)c(OC)c2)ccc1O [CURCUMIN]	Non-Toxic	Active	Active	inhibition (RAW264.7 [8]): Active; inhibition (RAW264.7 [9]): Active; inhibition [10]: Active; inhibition (RAW264.7 [11]): Active; inhibition [12]: Active; Stability [13]: Unstable; inhibition (RAW264.7 [14]): Active
COc1cc(/C=C2\CCCN(C(=O)/C=C/c3ccccc3C(F)(F)F)C2=O)cc(OC)c1OC	Non-Toxic	–	–	inhibition (RAW264.7 [1]): < 85.3%; inhibition (RAW264.7 [2]): < 85.3%; inhibition (RAW264.7 [4]): < 85.3%; inhibition [5]: < 85.3%
